This data set in a line: Toxicity liver stage against HepG2, at 10uM. Type of data set: cell-based. Details: test concentration 10 uM, cell line HepG2-A16-CD81EGFP. As to conditions: human, HepG2-A16-CD81EGFP cells; read-out: INHIBITION
In a few lines: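 Uninfected HepG2-A16-CD81EGFP cells, 3 × 10^3 per well, 1536-well, plated on prespotted compound at 10 μM final, parasite-free screening media added to match infected plates; puromycin 10 μM positive, DMSO 0.5% negative; run in parallel with 48 h PbLuc assay at 37 °C, 5% CO2; viability by CellTiter-Glo luminescence, normalized to controls.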
For `COc1cccc(CN2CC[C@H](c3nnc(-c4ccco4)o3)C2)c1`, the cytotoxicity at 10 µM is -1.34%.
With `CC(=O)N1CCC(NC2(Cc3cc(CC(C)C)on3)COC2)CC1` the figure was 2.8%; with `CCc1c(C)sc2c1c(N)nc(=O)n2CCN1CCCCC1`, 9.49%.
Turning to `CC(C)(C)S(=O)(=O)c1ccc(N2CCN(c3ccccc3)CC2)nn1`, the cytotoxicity at 10 µM was -4.81%.
For `COC(=O)N1CCc2ccccc2C1C(=O)NCc1cccs1` (stereo unspecified), the cytotoxicity at 10 µM was -0.634%.
As to `O=C(C1CCCC1)N1C[C@H]2CNC[C@H]2C1`, the cytotoxicity at 10 µM turned out to be 1.47%.
On to `CN(C)CC(=O)N1CC2(CCN(S(=O)(=O)c3ccccc3)C2)C1`, for which the cytotoxicity at 10 µM is -6.34%.
On to `CCS(=O)(=O)N1CCC2(CC(=O)N(c3ccccc3C)C2)C1` (stereo unspecified), for which the cytotoxicity at 10 µM was 2.82%.
For `CC(C)NC(=O)c1ccc2c(c1)C(c1nc[nH]n1)CN2S(C)(=O)=O` (stereo unspecified), the cytotoxicity at 10 µM was -132%.
Regarding `c1cc(CN2CCO[C@@H]3CNC[C@@H]32)co1`, the cytotoxicity at 10 µM worked out at 6.71%.
On to `CS(=O)(=O)N1CCCC12CCCN(C(=O)c1ccc[nH]1)C2` (stereo unspecified), for which the cytotoxicity at 10 µM is -145%.
For the compound `CNC(=O)c1cc2c(nc1NC(C)C)CCNCC2`, the cytotoxicity at 10 µM came out at 0.102%.
Take `N#Cc1ccc(OC[C@]23COC[C@H]2CN(Cc2ccccn2)C3)nc1`: the cytotoxicity at 10 µM was -0.182%.
Take `CCOCC(=O)N1CCn2cc(CN(C)Cc3ccco3)nc2C1`: the cytotoxicity at 10 µM was determined as 4.73%.
For the compound `Cn1c(=O)c2sccc2n(CC(=O)Nc2cccc(Cl)c2)c1=O`, the cytotoxicity at 10 µM was 5.86%.
Consider `COc1cccc2c1ccn2CC(=O)N[C@@H](CCSC)C(=O)O`, for which the cytotoxicity at 10 µM stood at 3.2%.
With `COCCCNC(=O)c1cc(OC)c2ccoc2c1`, the cytotoxicity at 10 µM amounted to 16.9%.
Next, `CCOc1ccc2nc(NC(=O)c3c(C(=O)O)cnn3C)sc2c1`: 6.47%; `COCCNc1ccc(CC2CCNC2)cn1` (stereo unspecified): 9.33%; `CC(=O)N1CCC(Cc2cnc(-c3c(C)nn(C)c3C)cn2)CC1`: -11.8%.
As for `Cc1noc(CN2CCN(C(C)C(=O)NCc3cccs3)CC2)n1` (stereo unspecified), the cytotoxicity at 10 µM was 17.2%.
As to `Cc1noc(C)c1CN(C)c1nccc(C(F)(F)F)n1`, the cytotoxicity at 10 µM is -4.73%.
Take `CC(C)(C)CC(=O)Nc1cnn(-c2ccccc2S(C)(=O)=O)c1`: the cytotoxicity at 10 µM was found to be 3.69%.
With `NC(=O)COc1cccc(Cn2cccn2)c1` the figure was -1.13%.
Turning to `COCCOCC1CCN(C(=O)c2ccc3[nH]cnc3c2)C1` (stereo unspecified), the cytotoxicity at 10 µM was -5.73%.
Turning to `CN(Cc1cnn(C)c1)C(=O)Nc1cccnc1-n1cccn1`, the cytotoxicity at 10 µM was -1.32%.
As for `Cc1ccc(S(=O)(=O)N2CCOCC2C#N)c(F)c1` (stereo unspecified), the cytotoxicity at 10 µM turned out to be 9.78%.
For `COc1cccc(-c2cc(NCc3nccn3C)n(C)n2)c1`, the cytotoxicity at 10 µM amounted to 0.684%.
With `Cc1ccnc(NC(=O)c2ccc(F)c(S(=O)(=O)NC3CC3)c2)c1`, the cytotoxicity at 10 µM worked out at 10.4%.
For the compound `Cc1ccc(C(=O)N(Cc2ccc(F)cc2F)C2CC2)c(=O)[nH]1`, the cytotoxicity at 10 µM was -2.01%.
In the case of `CCc1nc(CCNC(=O)NC2CC(=O)N(C(C)(C)C)C2)cs1` (stereo unspecified), the cytotoxicity at 10 µM is -1.51%.
With `CC(C)(C)NC(=O)CN1CCCN(Cc2cc(C#N)ccc2F)CC1`, the cytotoxicity at 10 µM is -4.62%.
`CCN(CC)c1ccc(NC(=O)N2CCc3sccc3C2)cn1`: the cytotoxicity at 10 µM is -5%.
With `CC(Nc1cccc(COCc2ccco2)c1)C(=O)NC(N)=O` (stereo unspecified), the cytotoxicity at 10 µM is -5.65%.
As to `COc1cc(F)ccc1N(C)Cc1ccncc1`, the cytotoxicity at 10 µM is -3.64%.
`CCS(=O)(=O)CCN(CC1CCCO1)C1CCCC1` (stereo unspecified): the cytotoxicity at 10 µM is -3.52%.
As for `CC(C)N(Cc1cnn(C)c1)CC1CCCN(S(C)(=O)=O)C1` (stereo unspecified), the cytotoxicity at 10 µM is -21.4%.
For the compound `Cc1nc(Cn2cc(I)cc(C)c2=O)oc1C`, the cytotoxicity at 10 µM turned out to be 0.939%.
As for `COc1ccc(CCNC(=O)NC2CCCC2)cc1OC`, the cytotoxicity at 10 µM is -10.9%.
Next, `Cc1cnn(CC2CN(CCS(=O)(=O)c3ccccc3)CCO2)c1` (stereo unspecified): -3.08%; `Cc1cc(NC(=O)NCCc2cccs2)n(C)n1`: 14.8%.
For `CCc1noc(C(C)N2CCN(c3ccc(C#N)cn3)CC2)n1` (stereo unspecified), the cytotoxicity at 10 µM was determined as 4.78%.
Take `COCC1CN(C(=O)Cc2ccccn2)Cc2cn(CC3CC3)nc21` (stereo unspecified): the cytotoxicity at 10 µM is -1.32%.
As for `CCc1c(C)nc(C)nc1N1C[C@@H](CN(C)CCN(C)C)[C@@H](CO)C1`, the cytotoxicity at 10 µM was -2.07%.
Consider `N[C@@H]1CCN(Cc2ccc(-c3nc(-c4cccnc4)cc(=O)[nH]3)cc2)C1`, for which the cytotoxicity at 10 µM was 9.48%.
Next, `COc1ccnc(N2Cc3cnc(C(C)(C)C)nc3C2)n1`: -9.85%; `O=C1N(CCc2ccccc2)CCCC1(O)CNCc1ccc(F)cc1` (stereo unspecified): -1.24%.
With `CC(C)c1nc(N2CCC(N3CCCC(O)C3)CC2)c2cnn(C)c2n1` (stereo unspecified), the cytotoxicity at 10 µM is -127%.
With `Nc1cnc(-c2cccc3ccnn23)cn1` the figure was -1.7%.
Turning to `CCC(Nc1nccc(C2CCCC2)n1)c1ncccc1C` (stereo unspecified), the cytotoxicity at 10 µM was -130%.
Consider `CC(C)Cc1cc(C(=O)NCCc2nnc(N)s2)n(C)n1`, for which the cytotoxicity at 10 µM stood at 0.649%.
With `CC(C)(C)c1ncc2c(n1)CN(C(=O)C(C)(C)n1cccc1)C2`, the cytotoxicity at 10 µM is -120%.
With `Cc1ccc(C#N)c(N2CCC3(CCC(=O)N(CC(N)=O)C3)CC2)n1`, the cytotoxicity at 10 µM came out at 0.845%.
For `CC(=O)c1ccc(N2CCC3(CCC(=O)N(C4CC4)C3)CC2)nc1`, the cytotoxicity at 10 µM came out at 4.36%.
Next, `O=C(Cc1ccc(O)c(F)c1)N1CCN(CC2CC2)[C@@H]2CS(=O)(=O)C[C@@H]21`: -2.06%; `CC(NC(=O)c1coc(COc2cccc(F)c2)n1)c1nnc(N)s1` (stereo unspecified): -144%; `Cn1c(CN2CCCCC2)nnc1C1CCCN(C(=O)CCC(N)=O)C1` (stereo unspecified): 3.94%.
With `COc1cc(NCC(O)CN2CCCCCC2)ncn1` (stereo unspecified) the figure was 2.8%; with `CN(CCO)c1nc(-c2ccccn2)nc2c1CCNC2`, -4.12%.
With `COc1cc(F)c(CN2CCN(CC(C)C)C(=O)C2C)cc1OC` (stereo unspecified), the cytotoxicity at 10 µM was determined as 1.63%.
With `CSCc1noc(CNC(=O)C2CCN(C(=O)C3CCCC3)CC2)n1` the figure was 9.98%; with `CN(C)[C@H]1CN(C(=O)c2ccc3sc4c(c3c2)CCNC4=O)C[C@@H]1O`, -5.38%.
On to `CCN1CCN(C[C@@H]2CN(c3ncccc3Cl)C[C@@H]2CO)CC1`, for which the cytotoxicity at 10 µM was -4.81%.
With `CC1CCN(CCNC(=O)c2ccn(-c3ccccc3)n2)CC1`, the cytotoxicity at 10 µM was -5.99%.
Next, `Cc1cc(C)n(CC2CCCN2Cc2ncc(C(C)(C)C)o2)n1` (stereo unspecified): -1.64%.
`Cc1nc(C2CCCN2C(=O)CCCn2cccn2)no1` (stereo unspecified): the cytotoxicity at 10 µM was -4.77%.
As to `Cc1ncsc1C(=O)NCCc1cccs1`, the cytotoxicity at 10 µM was -15.3%.
`CCc1noc(C)c1C(=O)NCC(c1ccc(C)cc1)N(C)C` (stereo unspecified): the cytotoxicity at 10 µM was -5.57%.
With `CN(C)c1ccc(CNC(=O)Nc2ccc(S(C)(=O)=O)nc2)cc1` the figure was -2.48%; with `Cc1ccc(NC2CCN(C(=O)c3cc(C)no3)CC2)nn1`, -11.6%; with `COCC(c1cccc(C(F)(F)F)c1)N(C)C(=O)c1cnccn1` (stereo unspecified), -11.7%.
On to `CN(CC(=O)N1CCCC1c1cnn(C)c1)Cc1ccccc1` (stereo unspecified), for which the cytotoxicity at 10 µM was -4.38%.
Next, `CCc1ncc2c(n1)CN(CC(=O)Nc1cc(C)no1)CC2`: -16.9%; `CC(C)c1nc(CN(C)C2CCN(Cc3nnc(C4CC4)o3)C2)no1` (stereo unspecified): 5.87%; `c1ccc(CCCN2CCCC2Cn2cncn2)cc1` (stereo unspecified): -0.121%.
As to `CC(C)CCOCCNC(=O)Nc1ccc(F)c(C(N)=O)c1`, the cytotoxicity at 10 µM was -11.6%.
Regarding `Cc1cc(C)n(C2CCCN(C(=O)CCOc3cccc(F)c3)C2)n1` (stereo unspecified), the cytotoxicity at 10 µM was -5.56%.
With `Cc1cccnc1NC(=O)NC(C)Cn1cccn1` (stereo unspecified), the cytotoxicity at 10 µM is -6.8%.
Consider `O=C(Cn1nc(-c2ccc(F)cc2)oc1=O)NCc1ccc(F)cc1`, for which the cytotoxicity at 10 µM was determined as 4.13%.
For `O=C(Nc1cnn(CCN2CCOCC2)c1)c1ccccn1`, the cytotoxicity at 10 µM was -14.5%.
For `Cc1ccc(-c2nc(CN3CCn4c(nnc4C4CC4)C3)co2)cc1`, the cytotoxicity at 10 µM is 5.17%.
Take `Cc1cnn(CCNCc2cccnc2)c1`: the cytotoxicity at 10 µM is -0.265%.
For the compound `CN1[C@@H](C(=O)NCC2CC2)C[C@H]2CN(Cc3cccc(C#N)c3)C[C@H]21`, the cytotoxicity at 10 µM is -8.22%.
Consider `O=C(NC1CCC1)[C@@H]1CCO[C@@H]2CCN(C3CCCC3)C[C@H]21`, for which the cytotoxicity at 10 µM stood at 9.05%.
Regarding `CNC(=O)N1CCc2cc(C(=O)N(C)C)c(NCC3CC3)nc2CC1`, the cytotoxicity at 10 µM was -0.395%.
Regarding `Cn1ccc(C(=O)N2CCOC3(COCCN(CC4CC4)C3)C2)n1` (stereo unspecified), the cytotoxicity at 10 µM came to 7.61%.
With `CN1CCO[C@H]2CN(C(=O)c3ccncc3F)C[C@H]21` the figure was -141%; with `CC(=O)N1CCC[C@@H](NCc2c[nH]c3ccccc23)[C@@H]1c1ccc(C)s1`, -39%.
For the compound `Cc1ccc(CN2CCC3(CC2)CC3CN(C)Cc2cccnc2)o1` (stereo unspecified), the cytotoxicity at 10 µM is -3.76%.
Next, `O=S(=O)(C1CC1)N1CCOCC2(CCN(c3ccccn3)C2)C1` (stereo unspecified): 12.9%.
On to `COCCN1CCC2(COCc3c(C)nc(N4CCOCC4)nc32)C1` (stereo unspecified), for which the cytotoxicity at 10 µM is -130%.
As to `COCCN1C[C@@H]2[C@@H](OC)CCN(C(=O)Cc3ccccc3)[C@@H]2C1`, the cytotoxicity at 10 µM amounted to 3.5%.
For the compound `CN1CCN(Cc2cccnc2)C2(CCN(Cc3ccoc3)C2)C1=O` (stereo unspecified), the cytotoxicity at 10 µM is -2.4%.
In the case of `CC(C)c1ccc(NS(=O)(=O)C=c2[nH]c(=O)n3cccc3c2=O)cc1`, the cytotoxicity at 10 µM is -4.55%.
In the case of `O=C(C1CCOCC1)N1C[C@H]2CC(OCc3ccccc3)C[C@H]2C1` (stereo partly specified), the cytotoxicity at 10 µM is -5.59%.
For `O[C@@H]1CC(CNCc2ccc(Cl)cc2)(COc2cccnc2)C[C@@H]1O` (stereo partly specified), the cytotoxicity at 10 µM is -2.23%.

The values are drawn from ChEMBL document CHEMBL4513216, “Probing the Open Global Health Chemical Diversity Library for Multistage-Active Starting Points for Next-Generation Antimalarials” (ACS Infect Dis, 2020).
